High-throughput results from PubChem BioAssay.
EBI2 block: blocks human EBI2 receptor beta-arrestin signaling; P32249; EBI2 beta-arrestin recruitment, luminescence, 7a,25-OHC stimulated; inhibition, % at 5 µM; 360,000 compounds, 0.81% hits; AID 651636; in the data active means inhibition above about 38%;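 further: enzyme fragment complementation signal reports receptor beta-arrestin coupling in cells; 0% = agonist plus DMSO wells and 100% = wells without agonist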
Target sequence (P32249 whole entry, looked up, the tested form may be a part): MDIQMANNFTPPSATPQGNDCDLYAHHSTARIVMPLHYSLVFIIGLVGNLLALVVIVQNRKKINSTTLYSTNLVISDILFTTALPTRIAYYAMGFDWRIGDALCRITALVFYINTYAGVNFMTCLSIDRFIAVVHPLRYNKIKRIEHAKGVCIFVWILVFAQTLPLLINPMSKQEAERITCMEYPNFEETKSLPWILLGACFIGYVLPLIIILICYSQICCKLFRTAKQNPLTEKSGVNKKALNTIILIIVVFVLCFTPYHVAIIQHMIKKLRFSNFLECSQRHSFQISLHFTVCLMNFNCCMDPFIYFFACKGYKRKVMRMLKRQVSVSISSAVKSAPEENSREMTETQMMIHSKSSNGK
APJ antag: APJ receptor antagonism; P35414; CHO-K1 APJ beta-arrestin complementation, luminescence; inhibition, % at 20 µM; 330,000 compounds, 0.32% hits;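 active means inhibition above about 40% at 20 µM, limit read from the data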;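 further: cells challenged with 10 nM apelin-13 agonist together with compound; plate controls were apelin-13 plus DMSO wells for no effect and DMSO wells lacking apelin-13 for full effect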
APJ agonist: APJ receptor agonism; CHO-K1 APJ PathHunter beta-arrestin, luminescence; 0% DMSO wells, 100% apelin; activation, % at 20 µM; 330,000 compounds, 0.11% hits; AID 2520;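 active means activation more than six SD over the plate average, tested at 20 µM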;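 further: 0% = DMSO alone and 100% = apelin-13 at 10 nM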
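Incubation: overnight seeding, 90 min compound at 25 °C, 1 h detection; test system: PathHunter CHO-K1 APJ (AGTRL-1) beta-arrestin reporter cells; amount: 1000 cells/well; doses: one dose, 20 µM compound, 1% DMSO; measured by: beta-gal luminescence; measure: agonist-driven arrestin binding to APJ; benchmarks: negative DMSO alone, positive Apelin-13 at 10 nM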
CCR6 antagonist: antagonists of human CCR6 receptor; CHO-K1 CCR6 PathHunter beta-arrestin, luminescence, CCL20-stimulated; inhibition, % at 20 µM; 340,000 compounds, 0.49% hits; AID 493098;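 active means compounds whose inhibition of the agonist-driven luminescence signal at 20 µM reaches about 50%, limit read from the data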;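 further: cells stimulated with CCL20 at 14 nM final; plate controls were DMSO with CCL20 for no effect and DMSO without agonist for full effect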
CXCR6 block: blocks human CXCR6 beta-arrestin recruitment. CHO-K1 PathHunter CXCR6 beta-arrestin, luminescence. inhibition, % at 20 µM. 360,000 compounds, 0.36% hits; in the data active means inhibition above about 34%, passing the limit was not always enough;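 further: antagonist mode with CXCL16 agonist at 10 nM final; 0% = 10 nM CXCL16 with DMSO and 100% = unstimulated wells without agonist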
APJ antag confirm: confirmation of human APJ apelin receptor antagonists. shares compounds with APJ antag. APJ beta-arrestin recruitment, luminescence, antagonist mode. inhibition, % at 20 µM. 950 compounds, 66% hits. AID 2766; in the data active means inhibition above about 50%
An asterisk follows results filed as active. In the library only some 1.5% were active in any assay of this set; here they are far more common.

For Cc1ccc2nsnc2c1NC(=O)Cc1ccc(Cl)cc1 the results were EBI2 block 8, APJ antag 45*, APJ agonist -5, CCR6 antagonist 19, CXCR6 block 8 and APJ antag confirm 47.
For O=C(Nc1cccc(Cl)c1N1CCCCC1)c1ccc2c(c1)OCCO2 the results were EBI2 block 15, APJ antag 11, APJ agonist -4, CCR6 antagonist 10 and CXCR6 block -1.
Screening Cc1ccc(C(=O)CNc2ccccc2)cc1 returned EBI2 block 7, APJ antag 44*, APJ agonist -15, CCR6 antagonist 83*, CXCR6 block 47* and APJ antag confirm 110*.
Cc1ccc(C)c(-c2cc(C(=O)NNC(=S)NCC(C)C)c3ccccc3n2)c1 was read as EBI2 block 4, APJ antag 45*, APJ agonist -7, CCR6 antagonist 35, CXCR6 block 3 and APJ antag confirm 28.
O=C(Nc1ccccc1)N1CCCC(c2nc(-c3ccc(F)cc3)no2)C1 (configuration not stated) was read as EBI2 block 6, APJ antag -2, APJ agonist 2, CCR6 antagonist -6 and CXCR6 block -10.
For O=C(N/N=C/c1ccc(N2CCOCC2)s1)c1ccccc1Cl the results were EBI2 block -3, APJ antag 2, APJ agonist -3, CCR6 antagonist 18 and CXCR6 block -8.
`CCCCC1(CO)C(=O)N(c2ccccc2)N(c2ccccc2)C1=O` gave EBI2 block -2, APJ antag -5, APJ agonist -5, CCR6 antagonist 7 and CXCR6 block 7.
`CC(C)c1ccc(NC(=O)Nc2nc(C(N)c3ccccc3Cl)cs2)cc1` (configuration not stated) gave EBI2 block 3 and CXCR6 block -1.
Cc1ccccc1OCCC(=O)OCC(=O)Nc1ccc2[nH]c(=O)[nH]c2c1 was read as EBI2 block -3, APJ antag 5, APJ agonist 0, CCR6 antagonist 1 and CXCR6 block -6.
Screening Cc1cc(Cn2nnc3ccccc32)c(O)c(C(C)(C)C)c1 returned EBI2 block 4, APJ antag 43*, APJ agonist -5, CCR6 antagonist -2, CXCR6 block 0 and APJ antag confirm 2.
CS(=O)(=O)c1ccc(NC(=O)CCN2C(=O)C3CCCCC3C2=O)cc1 (configuration not stated) was read as EBI2 block 2, APJ antag 17, APJ agonist 0, CCR6 antagonist -1 and CXCR6 block -4.
For O=C1NN(c2cccc(Br)c2)C(=O)/C1=C/c1ccc(-c2cc([N+](=O)[O-])ccc2O)o1 the results were EBI2 block 12, APJ antag 61*, APJ agonist -8, CCR6 antagonist 86*, CXCR6 block 62* and APJ antag confirm 98*.
Screening CC(NC(=O)COC(=O)/C=C/c1cccc(F)c1)c1ccccc1 (configuration not stated) returned EBI2 block 17, APJ antag 5, APJ agonist -3, CCR6 antagonist 0 and CXCR6 block -7.
For CN(Cc1c(O)ccc2c1oc(=O)c1ccccc12)C1CCCCC1 the results were EBI2 block 10, APJ antag 47*, APJ agonist 0, CCR6 antagonist 26, CXCR6 block 21 and APJ antag confirm 40.
`COc1ccccc1NC(=O)C(C)OC(=O)C1CC(=O)N(Cc2ccco2)C1` (configuration not stated) gave EBI2 block -2 and CXCR6 block -1.
C/C=C/c1ccc(OCCCCN(C)Cc2ccccc2)c(OC)c1 was read as EBI2 block 0, APJ antag 51*, APJ agonist -5, CCR6 antagonist 1, CXCR6 block 8 and APJ antag confirm 18.
For COc1ccc(C(=O)c2sc3nc(C)cc(-c4cccs4)c3c2N)cc1 the results were EBI2 block 33, CCR6 antagonist -9 and CXCR6 block 5.
`COc1ccc(C(=O)C2CCN(C(=O)c3ccc(F)cc3)CC2)cc1` gave EBI2 block 30, APJ antag 5, APJ agonist 0, CCR6 antagonist 2 and CXCR6 block -8.
O=C(CCC(=O)c1ccc(F)cc1)OCc1nnc(-c2ccc([N+](=O)[O-])cc2)o1 was read as EBI2 block -20, APJ antag -23, APJ agonist 2, CCR6 antagonist 1 and CXCR6 block 1.
CCOc1ccc(NC(=O)C2CCC(CNc3c(N4CCCCC4)c(=O)c3=O)CC2)cc1 (configuration not stated) was read as EBI2 block -4, APJ antag 47*, APJ agonist -2, CCR6 antagonist -1, CXCR6 block 6 and APJ antag confirm 19.
For Cc1nc(-n2[nH]c3c(c2=O)CCCC3)[nH]c(=O)c1Cc1ccccc1 the results were EBI2 block -8, APJ antag 50*, APJ agonist -10, CCR6 antagonist 74*, CXCR6 block 41* and APJ antag confirm 81*.
For COc1cccc(-c2noc(CCCC(=O)Nc3ccc(C(N)=O)cc3)n2)c1 the results were EBI2 block -5, APJ antag -1, APJ agonist -5, CCR6 antagonist -11 and CXCR6 block 2.
`O=C(NC(=S)Nc1cccc(Cl)c1N1CCCCC1)c1ccc2c(c1)OCCO2` gave EBI2 block 20, APJ antag 44*, APJ agonist 1, CCR6 antagonist 28, CXCR6 block 10 and APJ antag confirm 38.
Screening Cc1[nH]n(C(N)=S)c(=O)c1N=Nc1ccc([N+](=O)[O-])cc1Cl returned EBI2 block 17, APJ antag 51*, APJ agonist -6, CCR6 antagonist 60*, CXCR6 block 42* and APJ antag confirm 80*.
`Cc1ccc(C)c(N(CC(=O)Nc2cc(Cl)ccc2Oc2ccccc2)S(C)(=O)=O)c1` gave EBI2 block 39, APJ antag 15, APJ agonist -6, CCR6 antagonist 20 and CXCR6 block 2.
Screening Cc1cccn2c(=O)c(/C=C(\C#N)C(=O)NCc3ccccc3)c(N3CCC(C(N)=O)CC3)nc12 returned EBI2 block -6, APJ antag 41*, APJ agonist 0, CCR6 antagonist 3, CXCR6 block 9 and APJ antag confirm 37.
`COC(=O)c1cc(N=Nc2sc(N)nc2C)cc(C(=O)OC)c1` gave EBI2 block 11, APJ antag 45*, APJ agonist -4, CCR6 antagonist 28, CXCR6 block 8 and APJ antag confirm 27.
`O=C(Nc1c(C(=O)N2CCCCC2)cnn1-c1ccccc1)c1ccccc1F` gave EBI2 block -7, APJ antag 62*, APJ agonist 1, CCR6 antagonist -5, CXCR6 block 6 and APJ antag confirm -17.
For Cc1ccc(C(=O)CNc2ccc(C)c(Cl)c2)cc1 the results were EBI2 block 35, APJ antag 64*, APJ agonist -8, CCR6 antagonist 60*, CXCR6 block 22 and APJ antag confirm 93*.
N#CC(=C1CCCC1)c1nc(-c2ccccc2)cs1 was read as EBI2 block 40, APJ antag -15, APJ agonist 0, CCR6 antagonist 2 and CXCR6 block 4.
